Data on two molecules can be found in ChEMBL document CHEMBL1124384, “Deaminoteicoplanin and its derivatives. Synthesis, antibacterial activity, and binding strength to Ac-D-Ala-D-Ala” (J Med Chem, 1989).

Values after ≈ are worked out from the molar mass of the structure shown.

Series [1] is described as follows: Association constant for compound at 31 degree C was determined. The class given is ADME. In short, it runs like this: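 UV difference spectroscopy at 31 °C. Antibiotic at 25 μM in 10% methanol/0.02 M sodium citrate buffer, pH 5, sat in sample and reference cells (4-cm path). Ac-D-Ala-D-Ala was added from a 4 mM stock to the sample cell, with buffer added to the reference. The absorbance change was read at 282–285 nm. K_A came from Scatchard plots, with antibiotic concentration set by UV at 279 nm.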

The test system of series [2] is Staphylococcus aureus. The series is described as follows: Minimal inhibitory concentration of compound against Staphylococcus aureus. It counts as functional. In short, it runs like this:
(§1)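 Broth MIC by 2-fold serial dilution in microtiter format, in Iso-sensitest broth, with a final inoculum of about 10⁴ cfu/mL. Plates were incubated 18–24 h at 37 °C. MIC was taken as the lowest concentration with no visible growth.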

Series [3] deals with Staphylococcus aureus. The series is described as follows: Minimal inhibitory concentration of compound against Staphylococcus aureus Tour in an inoculum of 10e6 cfu/mL. The class given is functional. In short, it runs like this:
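Twofold microtiter broth dilution in Iso-sensitest broth, with the inoculum raised to 10⁶ cfu/mL. After 18–24 h at 37 °C, MIC was read as the lowest concentration giving no visible growth.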

For series [4], the system named is Streptococcus pneumoniae. Briefly: Minimal inhibitory concentration of compound against Streptococcus pneumoniae UC41. The class given is functional. In short, it runs like this: (§2)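 Streptococci were tested by 2-fold broth microdilution in Todd-Hewitt broth, with a final inoculum of about 10⁴ cfu/mL. After 18–24 h at 37 °C, MIC was read as the lowest concentration with no visible growth.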

The test system of series [5] is Streptococcus pyogenes. The series is described as follows: Minimal inhibitory concentration of compound against Streptococcus pyogenes C203. The class given is functional. In short, it runs like this: as §2
For series [6], the system named is Enterococcus faecalis. The series is described as follows: Minimal inhibitory concentration of compound against Streptococcus faecalis AACC7080. The class given is functional. In short, it runs like this:
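For S. faecalis, 2-fold dilution MIC in a microtiter system using Iso-sensitest broth and a final inoculum of about 10⁴ cfu/mL. Incubation was 18–24 h at 37 °C. The endpoint was the lowest concentration without visible growth.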

Series [7] has as its system Staphylococcus epidermidis. The series is described as follows: Minimal inhibitory concentration of compound against […] ATCC 12228. It counts as functional.
Series [8] has as its system Staphylococcus aureus. Briefly: Minimal inhibitory concentration of compound against Staphylococcus aureus Tour determined in iso-sensitest broth supplemented with 30% bovine serum and an inoculum of 10e4 cfu/mL.
Series [9] has as its system Staphylococcus aureus. Briefly: Minimal inhibitory concentration of compound against Staphylococcus aureus Tour. It counts as functional. In short, it runs like this: as §1

In turn, `CCCCCCCCCC(=O)N[C@@H]1[C@H](Oc2c3cc4cc2Oc2ccc(cc2Cl)[C@@H](O[C@@H]2O[C@@H](CO)[C@@H](O)[C@H](O)[C@@H]2NC(C)=O)[C@@H]2NC(=O)[C@H](NC(=O)[C@@H]4NC(=O)[C@H]4NC(=O)[C@@H](Cc5ccc(c(Cl)c5)O3)NC(=O)Cc3ccc(O)c(c3)Oc3cc(O)cc4c3)c3ccc(O)c(c3)-c3c(O[C@H]4O[C@H](CO)[C@@H](O)[C@@H](O)[C@@H]4O)cc(O)cc3[C@@H](C(=O)O)NC2=O)O[C@@H](CO)[C@@H](O)[C@@H]1O` displayed a KA in series [1] of 130000 M⁻¹. For the same molecule, the MIC came to 0.5 µg/mL (≈ 0.268 µM) in [2]; 2 µg/mL (≈ 1.07 µM) in [3]; 0.25 µg/mL (≈ 0.134 µM) in series [4]; 0.12 µg/mL (≈ 0.0644 µM) in series [5]; 0.5 µg/mL (≈ 0.268 µM) in [6]; 0.12 µg/mL (≈ 0.0644 µM) in series [7]. Besides, it took 8 µg/mL (≈ 4.29 µM) to inhibit growth in [8] (MIC).
As to `N[C@H]1C(=O)N[C@@H]2Cc3ccc(c(Cl)c3)Oc3cc4cc(c3O)Oc3ccc(cc3Cl)[C@@H](O)[C@@H]3NC(=O)[C@H](NC(=O)[C@@H]4NC(=O)[C@@H](NC2=O)c2cc(O)cc(c2)Oc2cc1ccc2O)c1ccc(O)c(c1)-c1c(O)cc(O)cc1[C@@H](C(=O)O)NC3=O` [TEICOPLANIN AGLYCON], in series [1], the KA was determined as 180000 M⁻¹. The MIC in [9] amounted to 0.06 µg/mL (≈ 0.05 µM); in series [3], 0.12 µg/mL (≈ 0.1 µM); in [4] it was 0.12 µg/mL (≈ 0.1 µM); in series [5] it was 0.12 µg/mL (≈ 0.1 µM); in [6], 0.12 µg/mL (≈ 0.1 µM); in [7] it was 0.016 µg/mL (≈ 0.0133 µM). In [8], this molecule had an MIC of 0.25 µg/mL (≈ 0.209 µM).
